ZTA DNA inh – blocks Epstein-Barr virus ZTA, an EBNA-1 counter-screen; ZTA-DNA binding, fluorescence polarization; inhibition, % at 11 µM; 320,000 tested, 0.15% active; AID 2234; in the data active = inhibition above about 33%
Target sequence (P03206 whole entry, looked up): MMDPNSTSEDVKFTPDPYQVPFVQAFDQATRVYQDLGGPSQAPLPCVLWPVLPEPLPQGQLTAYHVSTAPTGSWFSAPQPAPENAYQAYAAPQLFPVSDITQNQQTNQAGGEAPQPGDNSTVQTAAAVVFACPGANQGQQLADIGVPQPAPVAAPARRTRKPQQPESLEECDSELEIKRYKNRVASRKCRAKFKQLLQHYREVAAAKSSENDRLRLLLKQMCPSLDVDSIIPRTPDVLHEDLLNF
EBNA-1 inhibitor – blocks EBNA-1 binding to DNA; EBNA-1 DNA binding, fluorescence polarization; inhibition, % at 14.8 µM; 300,000 tested, 0.34% active; in the data active = inhibition above about 28%
M18AAP inhibitor – blocks P. falciparum M18 aspartyl aminopeptidase | recombinant PfM18AAP, H-Glu-NHMec fluorogenic cleavage | inhibition, % at 7.35 µM | 290,000 tested, 1.2% active | AID 1822;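 active = inhibition above the campaign mean inhibition over all tested compounds plus 3 SD, cut at about 28% in these data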;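 also: 0% = plate median of test compound wells and 100% = 2 mM ZnCl2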
NS3 helicase inh – blocks Hepatitis C virus NS3 helicase unwinding | NS3 helicase DNA unwinding, Cy5 molecular beacon fluorescence | inhibition, % at 10.9 µM | 290,000 tested, 0.56% active | AID 1800;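 active = inhibition above the mean of all tested compounds plus 3 SD, set per campaign, cut at about 35% in these data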;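 also: 0% = DMSO wells and 100% = thioflavine S control wells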
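System: Hepatitis C virus NS3 helicase domain fragment enzyme | Reagent: Annealed dual-labelled DNA beacon duplex, ATP-started | Compound dosing: 10.9 µM single point, 0.8% DMSO | Incubation: 1 h reaction at 25 °C, ATP-initiated | Technique: Cy5 fluorescence | Evaluation: Percent inhibition from t60/t0 fluorescence ratio | Benchmarks: Low DMSO, high thioflavine S at 110 µM | Replication: Singlicate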
core dimer inh – blocks dimerization of HCV core protein; inhibition, % at 5 µM; AID 1899; TR-FRET GST/Flag-core106 dimerization, 1536-well; 300,000 tested, 0.33% active;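 active = inhibition above the mean of all tested compounds plus 3 SD, set per screening campaign, cut at about 45% in these data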
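assay system = GST-tagged and Flag-tagged HCV core protein residues 1-106 | controls = unlabelled core106 and no-GST-core106 wells | incubation = compound-protein-antibody incubation 4 h at 22.5 °C | probe or stimulus = Eu donor and XL665 acceptor anti-tag antibodies | read-out = % inhibition based on acceptor/donor emission ratio | signal = TR-FRET 671 and 617 nm emission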
ALR inh – inhibitors of human sulfhydryl oxidase ALR; P55789; inhibition, % (no concentration beside the values); AID 485317; purified ALR, DTT oxidation, H2O2 HRP-luminol luminescence; 290,000 tested, 3.8% active;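 active = mean replicate inhibition above about 79%, with every replicate also reaching it, limit read from the data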
Target sequence (P55789 whole entry, looked up): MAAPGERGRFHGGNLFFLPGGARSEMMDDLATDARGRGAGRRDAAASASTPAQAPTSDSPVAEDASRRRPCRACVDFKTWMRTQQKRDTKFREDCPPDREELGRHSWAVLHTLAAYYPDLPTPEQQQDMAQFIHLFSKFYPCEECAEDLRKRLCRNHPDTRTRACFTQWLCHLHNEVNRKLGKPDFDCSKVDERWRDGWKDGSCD
* = called active by the depositor; . = no result given. Shown are actives, neighbours in structure and some others; about 5.2% of the full set was active somewhere.

SMILES	ZTA DNA inh	EBNA-1 inhibitor	M18AAP inhibitor	NS3 helicase inh	core dimer inh	ALR inh
CC(Cc1ccc(Cl)cc1)N1CCC(n2nccc2NC(=O)C2CCCC2)CC1 (stereo not given)	-17	-10	-2	-27	1	-1
O=CC1=C(N2CCOCC2)/C(=C/c2ccc(Cl)cc2)CC1	4	11	9	8	0	.
COc1cc(/C(C)=N/NC(=O)C(O)(c2ccccc2)c2ccccc2)ccc1O	4	3	9	-2	-1	98*
COc1cccc(NC(=S)NNC(=O)c2ccccc2OC(F)F)c1	-2	3	4	5	-5	79*
Cn1c(=O)c2[nH]c(-c3ccccc3Cl)c(O)c2n(C)c1=O	-6	-3	44*	-9	-8	.
COc1cccc(C(=O)NN2CC(O)=C(c3nc(C)cs3)C2=N)c1	4	1	-7	-4	-6	2
Fc1ccc2nc(Nc3ccccc3)sc2c1	0	-1	-6	-1	-4	-4
CCSc1nnc(NC(=O)C2Cc3ccccc3CN2S(=O)(=O)CC)s1 (stereo not given)	4	-5	2	-3	49*	12
Cc1cccc(NC(=O)CSCC(=O)N2CCCc3ccccc32)c1	-3	-16	.	.	0	.
O=C(CCCn1c(=S)[nH]c2cc3c(cc2c1=O)OCO3)N1CCN(C2CCCCC2)CC1	-13	2	-1	8	3	83*
O=C(Nc1cccc(-n2cnnn2)c1)c1ccc(C(F)(F)F)cc1	5	.	.	.	.	.
COC(=O)c1ccc(CS(=O)(=O)c2ccc(C)cc2)cc1	6	3	2	-4	-2	2
CC1=NN2C(=N)/C(=C\c3cc(C)n(-c4ccccc4)c3C)C(=O)N=C2S1	-7	-4	-3	7	12	-3
COC(=O)c1ccccc1-c1ccc(/C=N/Nc2nc(N3CCCC3)nc(N3CCCC3)n2)o1	-4	-1	1	-35	12	.
Cc1ccc(S(=O)(=O)NCC(=O)NCC2COc3ccccc3O2)cc1C (stereo not given)	-6	.	.	.	.	0
Cc1cc(N2C(=O)C(O)=C(C(=O)c3cc4ccccc4o3)C2c2ccc(OC(C)C)cc2)no1 (stereo not given)	13	8	11	11	-4	96*
C[C@@H]1COC(=O)[C@@H](Cc2ccc(F)cc2)C/C=C\C[C@@H](CC(=O)N[C@H](CO)Cc2ccccc2)C(=O)N1	.	.	.	.	.	-3
COc1ccc(/C(C)=N/NC(=O)CNC(=O)/C=C\c2ccccc2OC)c(OC)c1	-5	-11	1	-2	1	3
COc1ccc(NC(=O)CSc2nc(O)cc(=O)n2-c2ccccc2OC)cc1	9	11	19	20	9	98*
Cc1nn(C)c(C(=O)Sc2cccc(Cl)c2)c1[N+](=O)[O-]	3	-2	-2	1	1	98*
CC(=O)C1=C(O)C(=O)N(c2ccc(O)cc2)C1c1cccc(F)c1 (stereo not given)	5	-2	-2	-3	-3	82*
Cc1c(C(=O)OCC(=O)N(C)Cc2ccc(Cl)cc2)oc2ccccc12	3	.	.	.	.	.
COc1ccc(NC(=O)CN(C)C(=O)Cc2ccc3c(c2)CCC3)cc1	3	8	8	-4	7	-3
Cc1ccccc1C(=NCCCN(C)C)c1ccccc1C	3	0	2	4	-8	-3
O=C(COC(=O)c1ccc(CSc2ccc(Cl)cc2)cc1)Nc1ccccc1	3	29*	-1	-10	10	-6
SMILES	ZTA DNA inh	EBNA-1 inhibitor	M18AAP inhibitor	NS3 helicase inh	core dimer inh	ALR inh
CCCCc1ccc(NC(=O)CSc2nc(=O)n(CCN3CCOCC3)c3c2CCC3)cc1	-8	-10	.	.	3	99*
CC(=O)NC(=S)Nc1sc2c(c1C(N)=O)CCC(C)C2 (stereo not given)	-5	-1	8	2	-4	89*
Oc1cccc(/C=N/Nc2cc(N3CCOCC3)nc(N3CCOCC3)n2)c1	-4	-1	5	-19	-6	73
Cc1ccc(S(=O)(=O)N2CCCC2CNC(=O)C(=O)NC2CCCC2)cc1 (stereo not given)	-11	0	.	.	5	-2
COc1ccc(Cc2nnc(SCC(=O)Nc3ccccc3C)n(N)c2=O)cc1	-1	3	.	.	1	-3
O=C(CSc1nnc2n1CCCCC2)Nc1ccc(N2CCOCC2)cc1	0	9	4	-3	-3	86*
Cn1c(-c2ccc(Br)cc2)cnc1NCc1ccc(C#N)cc1	-19	-3	10	-4	-23	33
S=c1[nH]cc(-c2ccccc2)[nH]1	2	6	12	3	-3	99*
